Laboratory results reported in ChEMBL document CHEMBL1155848 (J Med Chem, 2008).
Blank lines part the entries; values can stand above or below the molecule they belong to.

Assays:
Cytochrome P450 3A4 [1] = target: T1, Cytochrome P450 3A4 (Homo sapiens, UniProt P08684); assay: Inhibition of human recombinant CYP3A4 using 7-benzyloxyquinoline substrate; assay type: ADME
In short: (§1)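 Recombinant human CYP450 microsomal protein (0.1 mg/mL) with substrate and a concentration range of compound (dissolved in methanol), preincubated 10 min at 37 °C in 50 mM potassium phosphate pH 7.4. Reaction started with an NADPH-generating system. Fluorescent metabolite formation followed over 10 min. Rates converted to percent of mean control rate, and IC50 derived from the plot. Miconazole served as positive control.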

HUVEC [2] = assay: Inhibition of VEGF-induced HUVEC proliferation by BrdU incorporation method after 72 hrs; assay type: functional, cell-based; details: Homo sapiens
In short: (§2)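 HUVEC seeded in 5% FBS medium on type 1 collagen, held overnight at 37 °C, 5% CO2. Inhibitor at various concentrations added in serum-free medium. After 30 min, VEGF (10 ng/mL) or bFGF (0.3 ng/mL) added. Cells incubated a further 72 h, with BrdU (10 µM) present for the last 18–24 h. Incorporation read by ELISA; IC50 from fit of y = Vmax(1 − x/(K + x)).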

Cytochrome P450 2C9 = Cytochrome P450 2C9 (Homo sapiens, UniProt P11712); assay: Inhibition of human recombinant CYP2C9; assay type: ADME
Cytochrome P450 2C19 = Cytochrome P450 2C19 (Homo sapiens, UniProt P33261); assay: Inhibition of human recombinant CYP2C19; assay type: ADME
In short: (§3)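 Recombinant human CYP450 microsomal protein (0.1 mg/mL) with substrate in 50 mM potassium phosphate, pH 7.4. Compound (range of concentrations, methanol) preincubated 10 min at 37 °C. Reaction started with an NADPH-generating system. Fluorescent metabolite formation followed over 10 min. Rates converted to percent of mean control; IC50 from the slope of the plot. Miconazole included as positive control.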

Cytochrome P450 2D6 = Cytochrome P450 2D6 (Homo sapiens, UniProt P10635); assay: Inhibition of human recombinant CYP2D6; assay type: ADME; in short: as §3
Cytochrome P450 3A4 [3] = target: T1, Cytochrome P450 3A4; assay: Inhibition of human recombinant CYP3A4 using diethoxyfluorescein substrate; assay type: ADME; in short: as §1
[4] = target: T2, Vascular endothelial growth factor receptor 2 (Homo sapiens, UniProt P35968); assay: Inhibition of human recombinant VEGFR2
[5] = target: T2, Vascular endothelial growth factor receptor 2; assay: Inhibition of VEGFR2
HUVEC [6] = assay: Inhibition of basic-fibroblast growth factor-induced HUVEC proliferation; assay type: functional, cell-based; details: Homo sapiens; in short: as §2
HUVEC [7] = assay: Inhibition of VEGF-induced HUVEC proliferation; assay type: functional, cell-based; details: Homo sapiens; in short: as §2
[8] = Clearance in rat at 10 mg/kg; assay type: ADME, organism-based; design: dose 10 mg/kg; details: in vivo
[9] = Oral bioavailability in rat at 10 mg/kg; assay type: ADME, organism-based; details: in vivo
[10] = Clearance in dog at 1 mg/kg; assay type: ADME, organism-based, Canis lupus familiaris; design: dose 1 mg/kg; details: in vivo
[11] = Oral bioavailability in dog at 1 mg/kg; assay type: ADME, organism-based, Canis lupus familiaris; details: in vivo
[12] = Clearance in monkey at 5 mg/kg; assay type: ADME, organism-based, Macaca mulatta; design: dose 5 mg/kg; details: rhesus monkey, in vivo
[13] = Oral bioavailability in monkey at 5 mg/kg; assay type: ADME, organism-based, Macaca mulatta; details: rhesus monkey, in vivo
[14] = AUC (0 to infinity) in mouse at 10 mg/kg, po; assay type: ADME, organism-based; design: time infinity, dose 10 mg/kg, route oral; details: plasma
[15] = AUC (0 to infinity) in mouse at 30 mg/kg, po; assay type: ADME, organism-based; design: dose 30 mg/kg, route oral, time infinity; details: plasma
[16] = AUC (0 to infinity) in mouse at 100 mg/kg, po; assay type: ADME, organism-based; design: time infinity, dose 100 mg/kg, route oral; details: plasma
[17] = Plasma concentration in mouse at 10 mg/kg, po after 12 hrs; assay type: ADME, organism-based; design: dose 10 mg/kg, route oral
[18] = Plasma concentration in mouse at 30 mg/kg, po after 12 hrs; assay type: ADME, organism-based; design: dose 30 mg/kg, route oral
[19] = Plasma concentration in mouse at 100 mg/kg, po after 12 hrs; assay type: ADME, organism-based; design: dose 100 mg/kg, route oral
Mus musculus [20] = assay: Inhibition of angiogenesis in Swiss Nu/Nu mouse assessed as hemoglobin content at 10 mg/kg, po by bFGF/matrigel plug assay; assay type: functional
Mus musculus [21] = assay: Inhibition of angiogenesis in Swiss Nu/Nu mouse assessed as hemoglobin content at 30 mg/kg, po by bFGF/matrigel plug assay; assay type: functional
Mus musculus [22] = assay: Inhibition of angiogenesis in Swiss Nu/Nu mouse assessed as hemoglobin content at 100 mg/kg, po by bFGF/matrigel plug assay; assay type: functional
HT-29 [23] = assay: Antitumor activity against human HT29 cells xenografted in mouse assessed as inhibition of tumor growth at 10 mg/kg, po relative to control; assay type: functional
HT-29 [24] = assay: Antitumor activity against human HT29 cells xenografted in mouse assessed as inhibition of tumor growth at 30 mg/kg, po relative to control; assay type: functional
HT-29 [25] = assay: Antitumor activity against human HT29 cells xenografted in mouse assessed as inhibition of tumor growth at 100 mg/kg, po relative to control; assay type: functional
[26] = Antitumor activity against human A375P cells xenografted in mouse assessed as inhibition of tumor growth at 10 mg/kg, po relative to control; assay type: functional
[27] = Antitumor activity against human A375P cells xenografted in mouse assessed as inhibition of tumor growth at 30 mg/kg, po relative to control; assay type: functional
[28] = Antitumor activity against human A375P cells xenografted in mouse assessed as inhibition of tumor growth at 100 mg/kg, po relative to control; assay type: functional
HN5 [29] = assay: Antitumor activity against human HN5 cells xenografted in mouse assessed as inhibition of tumor growth at 10 mg/kg, po relative to control; assay type: functional
HN5 [30] = assay: Antitumor activity against human HN5 cells xenografted in mouse assessed as inhibition of tumor growth at 30 mg/kg, po relative to control; assay type: functional
HN5 [31] = assay: Antitumor activity against human HN5 cells xenografted in mouse assessed as inhibition of tumor growth at 100 mg/kg, po relative to control; assay type: functional
[32] = Protein binding in mouse plasma by equilibrium dialysis; assay type: ADME, cell-free; details: read-out: PPB

Chain of Cytochrome P450 2C19 (P33261 whole entry): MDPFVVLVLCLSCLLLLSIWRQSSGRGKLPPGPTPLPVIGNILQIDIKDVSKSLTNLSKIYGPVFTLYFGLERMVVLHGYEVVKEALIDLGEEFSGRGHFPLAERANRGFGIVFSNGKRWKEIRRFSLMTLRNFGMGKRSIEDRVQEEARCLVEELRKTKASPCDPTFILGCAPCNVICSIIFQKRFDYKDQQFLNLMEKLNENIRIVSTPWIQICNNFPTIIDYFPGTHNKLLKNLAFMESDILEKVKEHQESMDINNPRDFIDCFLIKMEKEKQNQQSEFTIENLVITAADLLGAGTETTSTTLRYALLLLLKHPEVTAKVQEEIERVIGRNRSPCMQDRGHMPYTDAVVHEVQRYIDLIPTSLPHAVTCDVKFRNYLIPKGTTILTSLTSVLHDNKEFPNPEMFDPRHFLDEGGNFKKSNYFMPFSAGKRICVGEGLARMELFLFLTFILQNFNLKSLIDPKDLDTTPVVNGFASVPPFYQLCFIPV
Chain of Cytochrome P450 2C9 (P11712 whole entry): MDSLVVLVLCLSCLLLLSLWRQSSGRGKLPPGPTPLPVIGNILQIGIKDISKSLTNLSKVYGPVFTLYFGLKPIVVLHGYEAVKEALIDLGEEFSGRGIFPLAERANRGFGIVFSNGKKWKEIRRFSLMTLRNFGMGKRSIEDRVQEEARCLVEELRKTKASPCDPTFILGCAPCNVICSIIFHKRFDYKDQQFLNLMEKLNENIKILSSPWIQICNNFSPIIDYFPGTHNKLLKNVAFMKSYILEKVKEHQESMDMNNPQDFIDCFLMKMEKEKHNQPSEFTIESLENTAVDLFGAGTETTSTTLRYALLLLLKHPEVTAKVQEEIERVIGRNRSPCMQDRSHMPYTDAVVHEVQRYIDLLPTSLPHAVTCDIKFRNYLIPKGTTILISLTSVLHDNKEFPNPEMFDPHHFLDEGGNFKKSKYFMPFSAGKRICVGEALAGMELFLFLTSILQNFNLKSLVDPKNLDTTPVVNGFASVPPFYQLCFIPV
T2 sequence (P35968 whole entry): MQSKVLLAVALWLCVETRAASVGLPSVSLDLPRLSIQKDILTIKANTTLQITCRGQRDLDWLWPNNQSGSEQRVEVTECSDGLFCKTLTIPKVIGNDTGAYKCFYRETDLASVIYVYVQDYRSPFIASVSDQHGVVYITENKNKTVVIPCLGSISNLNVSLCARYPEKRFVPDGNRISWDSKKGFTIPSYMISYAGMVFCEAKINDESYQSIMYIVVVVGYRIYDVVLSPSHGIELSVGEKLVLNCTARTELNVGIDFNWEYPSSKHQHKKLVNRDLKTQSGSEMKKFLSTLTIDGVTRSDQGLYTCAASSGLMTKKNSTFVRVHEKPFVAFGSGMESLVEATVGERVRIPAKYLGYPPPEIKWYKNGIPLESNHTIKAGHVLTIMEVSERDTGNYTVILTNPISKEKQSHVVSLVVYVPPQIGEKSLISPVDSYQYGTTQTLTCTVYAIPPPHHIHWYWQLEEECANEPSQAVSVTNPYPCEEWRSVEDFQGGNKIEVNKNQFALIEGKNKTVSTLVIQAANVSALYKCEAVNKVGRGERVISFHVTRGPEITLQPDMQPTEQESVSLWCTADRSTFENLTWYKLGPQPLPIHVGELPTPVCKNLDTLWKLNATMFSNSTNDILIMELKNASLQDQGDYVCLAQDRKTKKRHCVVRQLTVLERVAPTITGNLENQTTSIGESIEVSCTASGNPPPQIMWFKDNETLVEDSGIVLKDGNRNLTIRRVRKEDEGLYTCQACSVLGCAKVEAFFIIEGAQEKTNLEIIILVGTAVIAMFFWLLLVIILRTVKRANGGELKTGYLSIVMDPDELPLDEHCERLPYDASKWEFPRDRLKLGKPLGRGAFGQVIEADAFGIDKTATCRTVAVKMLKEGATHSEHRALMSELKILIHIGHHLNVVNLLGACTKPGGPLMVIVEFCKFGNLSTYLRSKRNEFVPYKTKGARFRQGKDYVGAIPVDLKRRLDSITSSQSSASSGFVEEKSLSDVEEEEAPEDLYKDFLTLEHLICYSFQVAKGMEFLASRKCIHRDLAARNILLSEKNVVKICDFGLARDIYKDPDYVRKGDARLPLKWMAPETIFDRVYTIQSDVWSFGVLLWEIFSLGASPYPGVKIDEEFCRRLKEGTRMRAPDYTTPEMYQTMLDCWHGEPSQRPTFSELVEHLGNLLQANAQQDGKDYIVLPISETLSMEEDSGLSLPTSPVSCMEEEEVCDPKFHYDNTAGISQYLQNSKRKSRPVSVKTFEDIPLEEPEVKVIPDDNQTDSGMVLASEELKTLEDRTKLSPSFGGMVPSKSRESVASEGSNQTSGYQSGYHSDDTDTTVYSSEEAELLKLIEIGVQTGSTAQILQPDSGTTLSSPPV
Chain of Cytochrome P450 2D6 (P10635 whole entry): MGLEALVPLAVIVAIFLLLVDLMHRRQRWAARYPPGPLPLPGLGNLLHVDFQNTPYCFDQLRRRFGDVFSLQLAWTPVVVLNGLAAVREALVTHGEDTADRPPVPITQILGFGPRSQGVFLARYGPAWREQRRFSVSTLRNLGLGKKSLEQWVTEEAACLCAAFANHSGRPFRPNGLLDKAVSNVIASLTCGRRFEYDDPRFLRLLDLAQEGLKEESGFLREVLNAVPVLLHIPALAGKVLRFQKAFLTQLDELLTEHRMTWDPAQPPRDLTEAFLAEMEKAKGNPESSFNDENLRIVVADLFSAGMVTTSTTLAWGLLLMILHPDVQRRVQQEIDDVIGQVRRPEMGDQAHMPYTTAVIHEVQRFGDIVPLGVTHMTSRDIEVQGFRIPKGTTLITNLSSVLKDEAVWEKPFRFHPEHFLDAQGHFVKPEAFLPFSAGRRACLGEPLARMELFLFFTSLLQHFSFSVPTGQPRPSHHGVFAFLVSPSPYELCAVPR
T1 sequence (P08684 whole entry): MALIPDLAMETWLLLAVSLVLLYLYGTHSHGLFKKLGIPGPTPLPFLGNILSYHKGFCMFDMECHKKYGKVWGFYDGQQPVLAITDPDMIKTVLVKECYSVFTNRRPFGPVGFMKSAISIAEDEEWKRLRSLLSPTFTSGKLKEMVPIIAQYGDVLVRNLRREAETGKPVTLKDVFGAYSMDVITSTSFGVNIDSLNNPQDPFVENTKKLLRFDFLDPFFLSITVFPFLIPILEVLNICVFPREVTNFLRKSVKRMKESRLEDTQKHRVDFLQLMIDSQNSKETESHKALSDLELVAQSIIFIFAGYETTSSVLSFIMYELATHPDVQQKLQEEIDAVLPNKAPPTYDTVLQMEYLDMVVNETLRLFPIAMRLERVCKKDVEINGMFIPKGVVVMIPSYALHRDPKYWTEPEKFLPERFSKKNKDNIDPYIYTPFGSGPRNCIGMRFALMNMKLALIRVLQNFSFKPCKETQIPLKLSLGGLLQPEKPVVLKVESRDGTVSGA

SMILES: Cc1n[nH]c2cc(N(C)c3ccnc(Nc4cccc(S(N)(=O)=O)c4)n3)ccc12
IC50 (Cytochrome P450 3A4 [1]): 16 µM | IC50 (HUVEC [2]): 0.094 µM | IC50 (Cytochrome P450 2C9): 0.7 µM | IC50 (Cytochrome P450 2C19): 7.2 µM | IC50 (Cytochrome P450 2D6): 4.8 µM | IC50 (Cytochrome P450 3A4 [3]): 7.6 µM

IC50 (Cytochrome P450 3A4 [1]): 45 µM | IC50 (Cytochrome P450 2C9): 9 µM | IC50 (Cytochrome P450 2C19): 33 µM | IC50 (Cytochrome P450 2D6): 33 µM | IC50 (Cytochrome P450 3A4 [3]): 27 µM
SMILES: Cc1nc2cc(N(C)c3ccnc(Nc4cccc(S(N)(=O)=O)c4)n3)ccc2n1C
IC50 (HUVEC [2]): 1.4 µM

IC50 (Cytochrome P450 3A4 [1]): 1.7 µM | IC50 (Cytochrome P450 2C9): 15 µM | IC50 (Cytochrome P450 2C19): 26 µM | IC50 (Cytochrome P450 2D6): 25 µM | IC50 (Cytochrome P450 3A4 [3]): 26 µM
SMILES: Cc1nc2ccc(N(C)c3ccnc(Nc4cccc(S(N)(=O)=O)c4)n3)cc2n1C
IC50 (HUVEC [2]): 2.8 µM

IC50 [4]: 0.0006 µM
SMILES: COc1cc2ncnc(Nc3ccc(C)c(O)c3)c2cc1OC

IC50 (Cytochrome P450 3A4 [1]): 31 µM | IC50 (Cytochrome P450 2C9): 1.4 µM | IC50 (Cytochrome P450 2C19): 20 µM | IC50 (Cytochrome P450 2D6): 16 µM | IC50 (Cytochrome P450 3A4 [3]): 16 µM
SMILES: Cc1c2ccc(N(C)c3ccnc(Nc4cccc(S(N)(=O)=O)c4)n3)cc2nn1C
IC50 (HUVEC [2]): 0.023 µM

IC50 [5]: 0.0063 µM
SMILES: Cc1ccc(Nc2ccnc(Nc3cccc(Br)c3)n2)cc1O
IC50 (HUVEC [6]): 3.5 µM | IC50 (HUVEC [7]): 0.54 µM

IC50 (Cytochrome P450 3A4 [1]): 1.7 µM | IC50 (Cytochrome P450 2C9): 1 µM | IC50 (Cytochrome P450 2C19): 9.3 µM | IC50 (Cytochrome P450 2D6): 6.3 µM | IC50 (Cytochrome P450 3A4 [3]): 13 µM
SMILES: Cc1nn(C)c2cc(N(C)c3ccnc(Nc4cccc(S(N)(=O)=O)c4)n3)ccc12 [GW770220A]
IC50 (HUVEC [2]): 1.4 µM

IC50 (Cytochrome P450 3A4 [1]): 79 µM | IC50 (Cytochrome P450 2C9): 0.5 µM | IC50 (Cytochrome P450 2C19): 1.4 µM | IC50 (Cytochrome P450 2D6): 66 µM | IC50 (Cytochrome P450 3A4 [3]): 74 µM
SMILES: Cc1c2ccc(N(C)c3ccnc(Nc4cccc(S(N)(=O)=O)c4)n3)cc2nn1Cc1ccccc1
IC50 (HUVEC [2]): 11 µM

IC50 [5]: 0.0017 µM
SMILES: COc1cc2ncnc(Nc3ccc4c(C)n[nH]c4c3)c2cc1OC

clearance [8]: 10 mL/min/kg | bioavailability [9]: 65%
SMILES: CCS(=O)(=O)c1ccc(OC)c(Nc2nccc(N(C)c3ccc4c(C)n[nH]c4c3)n2)c1

clearance [8]: 1.4 mL/min/kg | bioavailability [9]: 72% | clearance [10]: 1.4 mL/min/kg | bioavailability [11]: 47% | clearance [12]: 1.4 mL/min/kg | bioavailability [13]: 65% | AUC(0-inf) [14]: 220 µg·h/mL | AUC(0-inf) [15]: 657 µg·h/mL | AUC(0-inf) [16]: 1140 µg·h/mL | concentration at 12 h [17]: 6320 ng/mL | concentration at 12 h [18]: 24800 ng/mL | concentration at 12 h [19]: 38500 ng/mL | fraction unbound [32]: < 0.001
SMILES: Cc1ccc(Nc2nccc(N(C)c3ccc4c(C)n(C)nc4c3)n2)cc1S(N)(=O)=O [PAZOPANIB]
inhibition in vivo at 10 mg/kg (Mus musculus [20]): 0% | inhibition in vivo at 30 mg/kg (Mus musculus [21]): 57% | inhibition in vivo at 100 mg/kg (Mus musculus [22]): 83% | inhibition in vivo at 10 mg/kg (HT-29 [23]): 32% | inhibition in vivo at 30 mg/kg (HT-29 [24]): 59% | inhibition in vivo at 100 mg/kg (HT-29 [25]): 69% | inhibition in vivo at 10 mg/kg [26]: 16% | inhibition in vivo at 30 mg/kg [27]: 35% | inhibition in vivo at 100 mg/kg [28]: 55% | inhibition in vivo at 10 mg/kg (HN5 [29]): 99% | inhibition in vivo at 30 mg/kg (HN5 [30]): 102% | inhibition in vivo at 100 mg/kg (HN5 [31]): 110%

IC50 (Cytochrome P450 3A4 [1]): 3.9 µM | IC50 (Cytochrome P450 2C9): 2.9 µM | IC50 (Cytochrome P450 2C19): 9.2 µM | IC50 (Cytochrome P450 2D6): 18 µM | IC50 (Cytochrome P450 3A4 [3]): 4.7 µM
SMILES: CN(c1ccc2cn(C)nc2c1)c1ccnc(Nc2cccc(S(N)(=O)=O)c2)n1
IC50 (HUVEC [2]): 0.11 µM

IC50 [5]: 0.4 µM
SMILES: Fc1cnc(Nc2cccc(Br)c2)nc1Nc1cccc(Br)c1

clearance [8]: 16 mL/min/kg | bioavailability [9]: 85%
SMILES: COc1cc(Nc2nccc(Nc3ccc4c(C)n[nH]c4c3)n2)cc(OC)c1OC [GW612286X]
IC50 (HUVEC [7]): 0.18 µM

SMILES: COc1cc2/c(=N/c3ccc(Br)cc3F)nc[nH]c2cc1OCC1CCN(C)CC1 [VANDETANIB]
IC50 (HUVEC [7]): 0.4 µM

clearance [8]: 40 mL/min/kg | bioavailability [9]: 28%
SMILES: CCS(=O)(=O)c1ccc(OC)c(Nc2nccc(Nc3ccc4c(C)n[nH]c4c3)n2)c1
IC50 (HUVEC [6]): 13 µM | IC50 (HUVEC [7]): 0.13 µM
